Data on 22 molecules can be found in ChEMBL document CHEMBL1137298, “2-triazole-substituted adenosines: a new class of selective A3 adenosine receptor agonists, partial agonists, and antagonists” (J Med Chem, 2006).

One may read the pKi as −log10 of the Ki, conventionally taken in molar units. Read a high pKi as a small Ki. The term inhibition denotes the percentage by which the read-out fell short of the control.

pKi: −log10 of the molar value. The source made the active and inactive calls. The calls are words filed in the database; no cut-off is given here.

The target in one test is T1, Adenosine receptor A1 (Homo sapiens, UniProt P30542).
T1 sequence (P30542 whole entry): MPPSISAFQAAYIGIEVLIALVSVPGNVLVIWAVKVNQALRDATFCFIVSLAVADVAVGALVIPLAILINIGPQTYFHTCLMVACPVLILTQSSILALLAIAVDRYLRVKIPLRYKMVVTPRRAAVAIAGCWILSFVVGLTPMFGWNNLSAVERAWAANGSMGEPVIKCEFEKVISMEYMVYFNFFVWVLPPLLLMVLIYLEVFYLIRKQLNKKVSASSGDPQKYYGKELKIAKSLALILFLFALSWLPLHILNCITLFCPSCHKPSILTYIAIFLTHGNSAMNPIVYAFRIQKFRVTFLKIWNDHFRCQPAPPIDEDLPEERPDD
Put plainly: Displacement of [3H]CCPA from human Adenosine A1 receptor expressed in CHO cells. In kind it is cell-based. On the technique in general: In a radioligand displacement assay an active substance lowers the binding of a labelled ligand.

Test [1] deals with Adenosine receptor A2b (Homo sapiens) (UniProt P29275). Put plainly: Activity at human adenosine A2B receptor in CHO cells assessed as stimulation of cAMP production relative to NECA at 10 uM.
Test [2] concerns the target T2, Adenosine receptor A3 (Homo sapiens, UniProt P0DMS8).
T2 sequence (P0DMS8 whole entry): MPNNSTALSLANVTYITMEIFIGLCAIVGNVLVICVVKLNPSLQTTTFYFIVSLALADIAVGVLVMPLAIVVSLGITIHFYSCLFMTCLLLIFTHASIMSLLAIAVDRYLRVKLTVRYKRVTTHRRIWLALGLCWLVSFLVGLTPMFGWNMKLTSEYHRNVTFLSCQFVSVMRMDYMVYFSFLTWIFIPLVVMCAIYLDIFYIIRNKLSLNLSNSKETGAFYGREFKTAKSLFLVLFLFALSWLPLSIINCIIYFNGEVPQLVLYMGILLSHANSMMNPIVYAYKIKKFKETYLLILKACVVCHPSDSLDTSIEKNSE
Put plainly: Displacement of [125I]AB-MECA from human Adenosine A3 receptor expressed in CHO cells. In kind it is cell-based.

Test [3] concerns the target T3, Adenosine receptor A2a (Homo sapiens, UniProt P29274). Kind of test: Inhibition of [3H]CGS21680 binding to human Adenosine A2A receptor expressed in CHO cells at 10 uM. In kind it is cell-based. A digest of the protocol: (§1)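 Membranes from CHO cells stably transfected with human A1AR (radioligand [3H]CCPA) or human A2AAR (radioligand [3H]CGS21680), in Tris-HCl pH 7.4/MgCl2/EDTA buffer with adenosine deaminase. Compound tested at a fixed 10 µM. Result expressed as percent displacement of radioligand, n = 3 unless otherwise noted.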

In test [4] the target is Adenosine receptors; A1 & A3 (Homo sapiens) (UniProt P30542+P0DMS8). Put plainly: Selectivity for human adenosine A3 over human adenosine A1 receptor. Format: protein assay.
In test [5] the target is T4, Adenosine receptor A3 (Rattus norvegicus, UniProt P28647).
T4 sequence (P28647 whole entry): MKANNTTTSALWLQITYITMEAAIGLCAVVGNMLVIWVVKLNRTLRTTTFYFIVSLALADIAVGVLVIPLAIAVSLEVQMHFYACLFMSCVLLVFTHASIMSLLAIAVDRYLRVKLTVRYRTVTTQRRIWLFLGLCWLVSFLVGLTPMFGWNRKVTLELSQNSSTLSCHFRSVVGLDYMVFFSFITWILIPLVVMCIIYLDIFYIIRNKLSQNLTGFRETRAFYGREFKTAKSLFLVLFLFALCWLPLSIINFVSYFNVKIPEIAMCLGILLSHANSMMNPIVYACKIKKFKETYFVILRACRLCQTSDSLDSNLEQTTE
Put plainly: Displacement of [125I]AB-MECA from rat Adenosine A3 receptor expressed in CHO cells. Format: cell-based. A digest of the protocol: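 Membranes from CHO cells expressing rat A3AR, prepared in 50 mM Tris-HCl pH 7.4 with 10 mM MgCl2, 1 mM EDTA and 3 units/mL adenosine deaminase. Incubated with [125I]AB-MECA (0.5 nM final) and increasing compound concentrations for 60 min at 25 °C. Nonspecific binding defined with 10 µM NECA. GF/B filtration, gamma counting, Ki derived.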

In test [6] the target is T5, Adenosine receptor A1 (Homo sapiens) (UniProt P30542).
T5 sequence (whole entry): T1 sequence (P30542 whole entry)
Kind of test: Inhibition of [3H]CCPA binding to human Adenosine A1 receptor expressed in CHO cells at 10 uM. In kind it is cell-based. A digest of the protocol: as §1

For test [7], the target named is T3, Adenosine receptor A2a. Put plainly: Displacement of [3H]CGS-21680 from human Adenosine A2A receptor expressed in CHO cells. In kind it is cell-based.

T3 sequence (P29274 whole entry): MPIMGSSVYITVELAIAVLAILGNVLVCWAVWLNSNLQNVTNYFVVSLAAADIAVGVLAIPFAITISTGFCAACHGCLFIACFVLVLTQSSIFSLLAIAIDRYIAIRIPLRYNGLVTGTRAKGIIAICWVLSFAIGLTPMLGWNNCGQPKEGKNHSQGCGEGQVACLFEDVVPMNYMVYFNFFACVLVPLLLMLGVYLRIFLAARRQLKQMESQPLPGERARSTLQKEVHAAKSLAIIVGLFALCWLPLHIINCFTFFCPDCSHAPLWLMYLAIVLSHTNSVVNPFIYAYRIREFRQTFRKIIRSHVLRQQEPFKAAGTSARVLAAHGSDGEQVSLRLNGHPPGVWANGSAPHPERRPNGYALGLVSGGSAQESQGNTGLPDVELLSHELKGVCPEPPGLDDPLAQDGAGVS

Regarding `CNc1nc(-n2cc(CC3CCCCC3)nn2)nc2c1ncn2[C@@H]1O[C@H](CO)[C@@H](O)[C@H]1O`, the pKi at Adenosine receptor A1 is 5.84; on Adenosine receptor A3 [2], 7.67. In test [1], the Activity was under 50%. The same molecule displayed an inhibition on Adenosine receptor A2a [3] of 16%. For the same molecule, the Selectivity ratio in test [4] amounted to 67.
With `CNc1nc(-n2cc(CC3CCCC3)nn2)nc2c1ncn2[C@@H]1O[C@H](CO)[C@@H](O)[C@H]1O`, the values for the pKi at Adenosine receptor A1, at Adenosine receptor A3 [2] and on Adenosine receptor A3 [5] were 6.47, 8.89 and 6.51, respectively. For the same molecule, in test [1], the Activity was under 50%. This molecule displayed an inhibition at Adenosine receptor A2a [3] of 39%. In addition, in test [4], the Selectivity ratio turned out to be 260.
In the case of `CNc1nc(-n2cc(-c3ccccn3)nn2)nc2c1ncn2[C@@H]1O[C@H](CO)[C@@H](O)[C@H]1O`, the pKi on Adenosine receptor A1 is 5.71; at Adenosine receptor A3 [2] it was 7.99; on Adenosine receptor A3 [5], under 5.00. Also, in test [1], the outcome was inactive. Further, the inhibition on Adenosine receptor A2a [3] came out at 40%.
Take `CCNC(=O)[C@H]1O[C@@H](n2cnc3c(NC)nc(-n4cc(CC5CCCC5)nn4)nc32)[C@H](O)[C@@H]1O`: the negative-log Ki (pKi) on Adenosine receptor A1 was 5.90; at Adenosine receptor A3 [2], 7.94. Further, in test [1], the Activity is under 50%. In addition, on Adenosine receptor A2a [3], the inhibition is 36%.
For `CCCOc1ccc(-c2cn(-c3nc(NC)c4ncn([C@@H]5O[C@H](CO)[C@@H](O)[C@H]5O)c4n3)nn2)cc1`, the inhibition in test [6] amounted to 49%; at Adenosine receptor A2a [3], 14%. Further, the Activity in test [1] is under 50%. The results for the pKi on Adenosine receptor A3 [2] and on Adenosine receptor A3 [5] were 7.60 and under 5.00, respectively.
With `CCNC(=O)[C@H]1O[C@@H](n2cnc3c(NC)nc(-n4cc(Cc5ccccc5)nn4)nc32)[C@H](O)[C@@H]1O`, the pKi was 6.29 at Adenosine receptor A1 and 8.55 on Adenosine receptor A3 [2]. Also, the Activity in test [1] was 50%. The inhibition on Adenosine receptor A2a [3] came out at 33%.
Regarding `CNc1nc(-n2cc(CN(C)C)nn2)nc2c1ncn2[C@@H]1O[C@H](CO)[C@@H](O)[C@H]1O`, the values for the pKi at Adenosine receptor A1, on Adenosine receptor A3 [2] and on Adenosine receptor A3 [5] were 5.42, 6.93 and under 5.00, respectively. Also, in test [1], the outcome was inactive. Also, the inhibition at Adenosine receptor A2a [3] was 6%.
For the molecule `CNc1nc(-n2cc(CCO)nn2)nc2c1ncn2[C@@H]1O[C@H](CO)[C@@H](O)[C@H]1O`, the pKi on Adenosine receptor A1 was 5.90; on Adenosine receptor A3 [2], 7.35. The outcome in test [1] was inactive. In addition, on Adenosine receptor A2a [3], the inhibition worked out at 14%.
On to `CCNC(=O)[C@H]1O[C@@H](n2cnc3c(NC)nc(-n4cc(-c5ccccn5)nn4)nc32)[C@H](O)[C@@H]1O`, for which the pKi on Adenosine receptor A1 is 5.79; on Adenosine receptor A3 [2] it was 8.74. Besides, the Activity in test [1] was under 50%. The molecule further showed an inhibition on Adenosine receptor A2a [3] of 45%. In addition, the Selectivity ratio in test [4] is 910.
As to `CNc1nc(-c2cn(Cc3ccccc3)nn2)nc2c1ncn2[C@@H]1O[C@H](CO)[C@@H](O)[C@H]1O`, the pKi is 6.11 at Adenosine receptor A1 and 7.27 at Adenosine receptor A3 [2]. Moreover, the Activity in test [1] is under 50%. The molecule also gave an inhibition on Adenosine receptor A2a [3] of 21%.
Regarding `CNc1nc(-n2cc(-c3ccccc3)nn2)nc2c1ncn2[C@@H]1O[C@H](CO)[C@@H](O)[C@H]1O`, the inhibition in test [6] was 36%; at Adenosine receptor A2a [3], 5%. The result in test [1] was inactive. For the same molecule, at Adenosine receptor A3 [2], the pKi was 7.83.
With `CNc1nc(N=[N+]=[N-])nc2c1ncn2[C@@H]1O[C@H](CO)[C@@H](O)[C@H]1O`, the Activity in test [1] was under 50%. For the same molecule, the inhibition on Adenosine receptor A2a [3] stood at 23%.
Consider `CCCCc1cn(-c2nc(NC)c3ncn([C@@H]4O[C@H](C(=O)NCC)[C@@H](O)[C@H]4O)c3n2)nn1`, for which the figures for the pKi on Adenosine receptor A1 and at Adenosine receptor A3 [2] were 6.12 and 8.25, respectively. Besides, the outcome in test [1] was inactive. The molecule further displayed an inhibition at Adenosine receptor A2a [3] of 43%.
In the case of `CNc1nc(-n2cc(Cc3ccccc3)nn2)nc2c1ncn2[C@@H]1O[C@H](CO)[C@@H](O)[C@H]1O`, the pKi at Adenosine receptor A1 was 6.23; on Adenosine receptor A3 [2], 8.02; on Adenosine receptor A3 [5], 5.75. Also, the Activity in test [1] was under 50%. This molecule also had an inhibition on Adenosine receptor A2a [3] of 20%.
Regarding `CCCCc1cn(-c2nc(NC)c3ncn([C@@H]4O[C@H](CO)[C@@H](O)[C@H]4O)c3n2)nn1`, the outcome in test [1] was inactive. For the same molecule, the pKi at Adenosine receptor A3 [2] is 7.93. Besides, the inhibition at Adenosine receptor A2a [3] stood at 23%. Besides, the Selectivity ratio in test [4] was found to be 72.
Consider `CNc1nc(-c2cn(Cc3cccc(Cl)c3)nn2)nc2c1ncn2[C@@H]1O[C@H](CO)[C@@H](O)[C@H]1O`, for which the pKi at Adenosine receptor A1 was 6.02; at Adenosine receptor A3 [2] it was 7.09. The Activity in test [1] was under 50%. The inhibition on Adenosine receptor A2a [3] came out at 39%.
For `CNc1nc(-n2ccnn2)nc2c1ncn2[C@@H]1O[C@H](CO)[C@@H](O)[C@H]1O`, the figures for the pKi at Adenosine receptor A1 and on Adenosine receptor A3 [2] were 6.00 and 7.98, respectively. Further, the inhibition at Adenosine receptor A2a [3] is 13%.
Turning to `CNc1nc(-c2cn(Cc3cccc(OC)c3)nn2)nc2c1ncn2[C@@H]1O[C@H](CO)[C@@H](O)[C@H]1O`, the pKi at Adenosine receptor A1 is 6.02; on Adenosine receptor A3 [2] it was 7.06. Besides, the Activity in test [1] is under 50%. At Adenosine receptor A2a [3], this molecule showed an inhibition of 43%.
Regarding `CCNC(=O)[C@H]1O[C@@H](n2cnc3c(NC)nc(-n4ccnn4)nc32)[C@H](O)[C@@H]1O`, the pKi at Adenosine receptor A1 was 6.23; on Adenosine receptor A3 [2], 8.68. Further, the outcome in test [1] was inactive. The molecule also yielded an inhibition at Adenosine receptor A2a [3] of 18%.
For the molecule `COc1ccc(Cl)cc1CNc1nc(-n2cc(CC3CCCC3)nn2)nc2c1ncn2[C@@H]1O[C@H](CO)[C@@H](O)[C@H]1O`, the pKi was 6.08 at Adenosine receptor A1, 7.74 at Adenosine receptor A3 [2] and 5.22 on Adenosine receptor A2a [7].
In the case of `CCNC(=O)[C@H]1O[C@@H](n2cnc3c(NC)nc(N=[N+]=[N-])nc32)[C@H](O)[C@@H]1O`, the Activity in test [1] came to 50%. In addition, at Adenosine receptor A2a [3], the inhibition turned out to be 18%.
With `CCc1cn(-c2nc(NC)c3ncn([C@@H]4O[C@H](CO)[C@@H](O)[C@H]4O)c3n2)nn1`, the pKi is 5.53 at Adenosine receptor A1 and 7.86 at Adenosine receptor A3 [2]. Also, in test [1], the Activity was under 50%. Besides, on Adenosine receptor A2a [3], the inhibition came out at 18%.
